Measurements collected from several papers.
Compare with care: the assays were run in different laboratories.
Cell line: HepG2
Read-out: cell growth or viability

N=C(CC(O)c1nc2ccccc2c2ccccc12)Nc1ccc(F)cc1 (centres unmarked) — CC50 (neutral red; 24 h): 48.5 µM
CN(CC(=O)Nc1ccc(N(C)c2ccc(Cl)cc2)c(Cl)c1)c1ccccc1N1CCCC1=O — CC50 (ATP luminescence; 48 h): > 40 µM
N=C(CC(O)c1cc2cccnc2c2cccnc12)Nc1ccc(F)cc1 (centres unmarked) — CC50 (neutral red; 24 h): 265 µM
C[n+]1cc2c3c(ccc2c2ccc4cc5c(cc4c21)OCO5)OCO3 — CC50 (ATP luminescence; 72 h): 9.44 µM
CCCCN(c1ccc(C)cc1)c1ccc(NC(=O)CN(C)c2ccccc2N2CCCC2=O)cc1 — CC50 (ATP luminescence; 48 h): > 40 µM
Clc1ccc(Nc2ncnc3ccc(-c4cccc(N5CCOCC5)c4)cc23)cc1 — CC50 (MTT; 48 h): 18 µM
CCCCCCNc1nc(NC2CCN(C)CC2)c2cc(OC)c(OC)cc2n1 — CC50 (ATP luminescence; 72 h): 2.03 µM
Cc1ccc(Nc2ncnc3ccc(-c4cccc(N5CCOCC5)c4)cc23)cc1 — CC50 (MTT; 48 h): 19 µM
CCC(C)N(c1ccc(C)cc1)c1ccc(NC(=O)CN(C)c2ccccc2N2CCCC2=O)cc1 (centres unmarked) — CC50 (ATP luminescence; 48 h): > 40 µM
c1cc(-c2ccc3ncnc(Nc4ncco4)c3c2)nc(N2CCOCC2)n1 — CC50 (MTT; 48 h): 26 µM
O=C1c2ccccc2C(=O)c2c(NCCc3ccc(O)cc3)ccc(NCCc3ccc(O)cc3)c21 — CC50 (ATP luminescence; 72 h): 16.1 µM
N=C(CC(O)c1nc2ccccc2c2ccc(Cl)cc12)Nc1ccc(F)cc1 (centres unmarked) — CC50 (neutral red; 24 h): > 25 µM
Cc1ccc(N(C)c2ccc(NC(=O)CN(C)c3cccnc3N3CCCC3=O)cc2)cc1 — CC50 (ATP luminescence; 48 h): > 40 µM
c1cc(-c2ccc3ncnc(NC4CCOCC4)c3c2)cc(N2CCOCC2)c1 — CC50 (MTT; 48 h): 26 µM
CC(C)N(c1ccc(C#N)cc1)c1ccc(NC(=O)CN(C)c2ccccc2N2CCCC2=O)cn1 — CC50 (ATP luminescence; 48 h): > 40 µM
CC(=O)[C@]1(O)Cc2c(O)c3c(c(O)c2[C@@H](O[C@H]2C[C@H](N)[C@H](O)[C@H](C)O2)C1)C(=O)c1ccccc1C3=O — CC50 (ATP luminescence; 72 h): 0.14 µM
Clc1ccc(Nc2ncnc3ccc(-c4cccc(N5CCOCC5)c4)cc23)cc1Cl — CC50 (MTT; 48 h): > 40 µM
